Assay results reported in ChEMBL document CHEMBL4190409, “New somatostatin-drug conjugates for effective targeting pancreatic cancer” (Bioorg Med Chem, 2018).
The source made the active and inactive calls. No cut-off for these calls is given here. Peptide text beside a SMILES is read from it.

Legend:
CAPAN-1 [1] = test: Cytotoxicity against human Capan1 cells after 48 hrs by XTT assay; assay type: functional, cell-based; conditions: CAPAN-1, 48 h
Summary of the method: (§1)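 Cells seeded at 5-10 x 10^4 cells/mL and preincubated 24 h, then washed and given fresh medium with a concentration series for 48 h or 72 h. XTT added for a further 2-4 h, absorbance read at 480 and 680 nm. % growth inhibition taken against medium+solvent and solvent-free controls. DMSO final <0.05%. Tetraplicates, each experiment run twice.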

CAPAN-1 [2] = test: Cytotoxicity against human Capan1 cells after 72 hrs by XTT assay; assay type: functional, cell-based; conditions: CAPAN-1, 72 h; summary of the method: as §1
PANC-1 [3] = test: Cytotoxicity against human PANC1 cells after 72 hrs by XTT assay; assay type: functional, cell-based; conditions: PANC-1, 72 h; summary of the method: as §1
PANC-1 [4] = test: Cytotoxicity against human PANC1 cells after 48 hrs by XTT assay; assay type: functional, cell-based; conditions: PANC-1, 48 h; summary of the method: as §1
[5] = Half life in IMDM culture medium by LC-MS analysis; assay type: physicochemical
Summary of the method: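 Conjugate stock (10 µl) added to 1 ml IMDM (DME-based, 20% bovine serum) at 37°C. Aliquots taken at 1, 3, 6, 24, 48, 72 and 96 h, quenched with 2.5 vol ethanol, centrifuged, filtered and analysed by LC-MS. At least three measurements.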

[6] = target: T1, Somatostatin receptor type 2 (Homo sapiens, UniProt P30874); test: Drug uptake in HEK293 cells co-expressing SSTR2 (unknown origin) and RFP assessed as SSTR2-mediated drug accumulation by measuring mean fluorescence intensity at 400 nM measured after 15 mins in presence of SSTR2 agonist octreotide by fluorescence assay; assay type: cell-based; conditions: hek293, 0.25 h, 0.4 µM
Summary of the method: (§2)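 FITC-peptide at 400 nM then added for 15 min. FITC/RFP fluorescence imaged; mean fluorescence intensity of FITC+ cells quantified (n = 10), representative of three experiments.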

[7] = target: T1, Somatostatin receptor type 2; test: Drug uptake in HEK293 cells co-expressing SSTR2 (unknown origin) and RFP assessed as SSTR2-mediated drug accumulation by measuring mean fluorescence intensity measured after 30 mins by fluorescence microscopic analysis (reference value: 1.1); assay type: ADME, cell-based; conditions: hek293, 0.5 h
[8] = target: T2, Somatostatin receptor type 1 (Homo sapiens, UniProt P30872); test: Drug uptake in HEK293 cells co-expressing SSTR1 (unknown origin) and RFP assessed as SSTR1-mediated drug accumulation by measuring mean fluorescence intensity measured after 30 mins by fluorescence microscopic analysis (reference value: 1.1); assay type: ADME, cell-based; conditions: hek293, 0.5 h
[9] = target: T3, Somatostatin receptor type 4 (Homo sapiens, UniProt P31391); test: Drug uptake in HEK293 cells co-expressing SSTR4 (unknown origin) and RFP assessed as SSTR4-mediated drug accumulation by measuring mean fluorescence intensity at 400 nM measured after 15 mins in presence of SSTR2 agonist octreotide by fluorescence assay; assay type: cell-based; conditions: hek293, 0.25 h, 0.4 µM; summary of the method: as §2
[10] = target: T4, Somatostatin receptor type 5 (Homo sapiens, UniProt P35346); test: Agonist activity at SSTR5 (unknown origin) expressed in HEK293 cells assessed as inhibition of forskolin-induced CRE promoter activity at 10 to 1000 nM by luciferase reporter gene assay; assay type: functional, cell-based
Summary of the method: (§3)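 HEK-293 cells (70,000/well) co-transfected via JetPei with CRE-luciferase reporter, β-galactosidase construct and one SSTR subtype vector (empty pcDNA3.1 control). After 1 day, treated with 10 µM forskolin alone or with peptide. Luminescence read relative to forskolin alone and normalized to β-galactosidase (ONPG). Triplicates, representative of three experiments.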

[11] = target: T3, Somatostatin receptor type 4; test: Agonist activity at SSTR4 (unknown origin) expressed in HEK293 cells assessed as inhibition of forskolin-induced CRE promoter activity at 10 to 1000 nM by luciferase reporter gene assay; assay type: functional, cell-based; summary of the method: as §3
[12] = target: T2, Somatostatin receptor type 1; test: Agonist activity at SSTR1 (unknown origin) expressed in HEK293 cells assessed as inhibition of forskolin-induced CRE promoter activity at 10 to 1000 nM by luciferase reporter gene assay; assay type: functional, cell-based; summary of the method: as §3
[13] = target: T1, Somatostatin receptor type 2; test: Agonist activity at SSTR2 (unknown origin) expressed in HEK293 cells assessed as inhibition of forskolin-induced CRE promoter activity at 10 to 1000 nM by luciferase reporter gene assay; assay type: functional, cell-based; summary of the method: as §3
[14] = target: T5, Somatostatin receptor type 3 (Homo sapiens, UniProt P32745); test: Drug uptake in HEK293 cells co-expressing SSTR3 (unknown origin) and RFP assessed as SSTR3-mediated drug accumulation by measuring mean fluorescence intensity measured after 30 mins by fluorescence microscopic analysis (reference value: 1.1); assay type: ADME, cell-based; conditions: hek293, 0.5 h
[15] = target: T4, Somatostatin receptor type 5; test: Drug uptake in HEK293 cells co-expressing SSTR5 (unknown origin) and RFP assessed as SSTR5-mediated drug accumulation by measuring mean fluorescence intensity measured after 30 mins by fluorescence microscopic analysis (reference value: 1.1); assay type: ADME, cell-based; conditions: hek293, 0.5 h
[16] = target: T5, Somatostatin receptor type 3; test: Agonist activity at SSTR3 (unknown origin) expressed in HEK293 cells assessed as inhibition of forskolin-induced CRE promoter activity at 10 to 1000 nM by luciferase reporter gene assay; assay type: functional, cell-based; summary of the method: as §3
[17] = target: T3, Somatostatin receptor type 4; test: Drug uptake in HEK293 cells co-expressing SSTR4 (unknown origin) and RFP assessed as SSTR4-mediated drug accumulation by measuring mean fluorescence intensity measured after 30 mins by fluorescence microscopic analysis (reference value: 1.1); assay type: ADME, cell-based; conditions: hek293, 0.5 h
[18] = Drug uptake in tumor of athymic nude mouse xenografted with human PANC1 cells at 120 mg/kg, iv measured after 24 hrs by fluorescent microscopic analysis; assay type: ADME, organism-based, Neoplasm; conditions: in vivo
Summary of the method: (§4)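 Five-week-old athymic nude mice inoculated subcutaneously in the dorsal left side with Panc-1 cells. When tumours reached 100 mm3, FITC-labelled peptide or peptide–CPT conjugate was given intravenously at 120 mg/kg as a single dose. At 24 h, tumour, spleen, pancreas, kidney and liver were excised and fluorescence was imaged by microscopy with a CCD camera.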

[19] = Drug uptake in pancreas of athymic nude mouse xenografted with human PANC1 cells at 120 mg/kg, iv measured after 24 hrs by fluorescent microscopic analysis; assay type: ADME, organism-based; conditions: in vivo; summary of the method: as §4
[20] = Drug uptake in kidney of athymic nude mouse xenografted with human PANC1 cells at 120 mg/kg, iv measured after 24 hrs by fluorescent microscopic analysis; assay type: ADME, organism-based; conditions: in vivo; summary of the method: as §4

T3 sequence (P31391 whole entry): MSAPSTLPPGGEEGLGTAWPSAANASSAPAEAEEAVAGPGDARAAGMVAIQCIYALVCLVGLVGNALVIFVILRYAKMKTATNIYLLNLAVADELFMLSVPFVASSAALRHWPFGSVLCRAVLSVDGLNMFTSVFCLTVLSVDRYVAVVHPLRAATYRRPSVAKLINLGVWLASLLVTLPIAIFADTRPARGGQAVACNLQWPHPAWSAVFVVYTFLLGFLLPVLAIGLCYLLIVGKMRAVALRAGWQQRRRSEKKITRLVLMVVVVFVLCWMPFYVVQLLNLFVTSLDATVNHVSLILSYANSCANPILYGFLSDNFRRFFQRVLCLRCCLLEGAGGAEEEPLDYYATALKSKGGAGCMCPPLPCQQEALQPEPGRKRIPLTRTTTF
T4 sequence (P35346 whole entry): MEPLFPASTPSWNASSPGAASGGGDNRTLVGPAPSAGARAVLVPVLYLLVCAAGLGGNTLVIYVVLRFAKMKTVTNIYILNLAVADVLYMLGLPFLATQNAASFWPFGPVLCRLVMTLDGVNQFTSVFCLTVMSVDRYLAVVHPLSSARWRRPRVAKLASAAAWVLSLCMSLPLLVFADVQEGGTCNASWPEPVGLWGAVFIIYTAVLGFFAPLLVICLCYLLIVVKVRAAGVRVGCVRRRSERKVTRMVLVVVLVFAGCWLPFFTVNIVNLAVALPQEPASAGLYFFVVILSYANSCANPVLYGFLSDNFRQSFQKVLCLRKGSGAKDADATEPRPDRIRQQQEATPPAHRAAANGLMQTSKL
T2 sequence (P30872 whole entry): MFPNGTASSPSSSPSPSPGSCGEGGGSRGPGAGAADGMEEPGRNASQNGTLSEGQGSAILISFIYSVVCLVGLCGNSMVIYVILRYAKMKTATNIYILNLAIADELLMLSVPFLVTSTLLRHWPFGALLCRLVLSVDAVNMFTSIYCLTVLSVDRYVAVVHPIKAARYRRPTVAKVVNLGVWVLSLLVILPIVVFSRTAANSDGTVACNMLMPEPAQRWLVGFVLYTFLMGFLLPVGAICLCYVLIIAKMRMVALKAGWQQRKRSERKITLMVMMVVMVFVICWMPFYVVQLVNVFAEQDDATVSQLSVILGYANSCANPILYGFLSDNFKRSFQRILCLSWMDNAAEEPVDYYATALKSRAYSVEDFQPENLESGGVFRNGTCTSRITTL
T5 sequence (P32745 whole entry): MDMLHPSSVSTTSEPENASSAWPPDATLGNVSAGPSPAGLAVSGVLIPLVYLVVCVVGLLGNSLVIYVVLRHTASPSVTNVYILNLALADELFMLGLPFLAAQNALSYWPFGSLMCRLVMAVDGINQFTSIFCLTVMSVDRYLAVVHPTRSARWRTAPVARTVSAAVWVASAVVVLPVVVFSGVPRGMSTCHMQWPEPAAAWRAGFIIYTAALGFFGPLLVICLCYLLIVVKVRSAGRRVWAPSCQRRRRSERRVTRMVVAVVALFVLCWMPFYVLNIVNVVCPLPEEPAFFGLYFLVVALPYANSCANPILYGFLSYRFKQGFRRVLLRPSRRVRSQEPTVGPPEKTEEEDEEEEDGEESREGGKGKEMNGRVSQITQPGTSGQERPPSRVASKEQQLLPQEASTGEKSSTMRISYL
T1 sequence (P30874 whole entry): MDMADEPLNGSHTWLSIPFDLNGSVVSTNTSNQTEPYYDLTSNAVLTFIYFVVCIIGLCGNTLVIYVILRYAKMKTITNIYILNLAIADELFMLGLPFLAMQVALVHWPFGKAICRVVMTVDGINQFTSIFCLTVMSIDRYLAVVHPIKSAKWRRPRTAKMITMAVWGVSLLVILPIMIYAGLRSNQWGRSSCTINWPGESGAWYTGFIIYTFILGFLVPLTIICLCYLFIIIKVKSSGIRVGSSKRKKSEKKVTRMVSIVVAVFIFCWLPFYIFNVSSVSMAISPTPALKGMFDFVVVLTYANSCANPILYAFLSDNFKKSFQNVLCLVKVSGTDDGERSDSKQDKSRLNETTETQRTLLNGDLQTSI

SMILES | IC50 (CAPAN-1 [1]) | IC50 (CAPAN-1 [2]) | IC50 (PANC-1 [3]) | IC50 (PANC-1 [4]) | half-life [5] | further results
COc1cc(/C=C\c2ccc(ON[C@H](Cc3ccccc3)C(=O)N[C@@H](CCCNC(=N)N)C(=O)N[C@H]3CSSCCN(CC(N)=O)C(=O)[C@H](Cc4ccccc4)NC(=O)[C@H]([C@@H](C)O)NC(=O)[C@H](CCCCN)NC(=O)[C@@H](Cc4c[nH]c5ccccc45)NC(=O)[C@H](Cc4ccccc4)NC3=O)c(OC(=O)NCCCC(C)=O)c2)cc(OC)c1OC | 670 nM | 520 nM | 1170 nM | 1720 nM | 900 min | –
COc1cc(C2c3[nH]c4ccccc4c3CC3COC(=O)N32)cc(OC)c1OC(=O)NCCCC(=O)N[C@H](Cc1ccccc1)C(=O)N[C@H]1CSSCCN(CC(N)=O)C(=O)[C@H](Cc2ccccc2)NC(=O)[C@H]([C@@H](C)O)NC(=O)[C@H](CCCCN)NC(=O)[C@H](Cc2c[nH]c3ccccc23)NC(=O)[C@@H](Cc2c[nH]c3ccccc23)NC(=O)[C@H](Cc2ccccc2)NC1=O (stereo partly drawn) | 250 nM | 90 nM | 2130 nM | 2980 nM | 300 min | –
C[C@@H](O)[C@@H]1NC(=O)[C@H](CCCCN)NC(=O)[C@H](Cc2c[nH]c3ccccc23)NC(=O)[C@@H](Cc2c[nH]c3ccccc23)NC(=O)[C@H](Cc2ccccc2)NC(=O)[C@@H](NC(=O)[C@H](N)Cc2ccccc2)CSSCCN(CC(N)=O)C(=O)[C@H](Cc2ccccc2)NC1=O | > 50000 nM | > 50000 nM | > 50000 nM | > 50000 nM | – | –
COc1cc(C2c3[nH]c4ccccc4c3CC3COC(=O)N32)cc(OC)c1OC(=O)NCCCC(=O)N[C@H](Cc1ccccc1)C(=O)N[C@@H](CCCNC(=N)N)C(=O)N[C@H]1CSSCCN(CC(N)=O)C(=O)[C@H](Cc2ccccc2)NC(=O)[C@H]([C@@H](C)O)NC(=O)[C@H](CCCCN)NC(=O)[C@@H](Cc2c[nH]c3ccccc23)NC(=O)[C@H](Cc2ccccc2)NC1=O (stereo partly drawn) | 1470 nM | 1430 nM | 140 nM | 270 nM | 180 min | –
COc1ccc(/C=C\c2cc(OC)c(OC)c(OC)c2)cc1O [COMBRETASTATIN A4] | 840 nM | – | 160 nM | – | – | –
C[C@@H](O)[C@@H]1NC(=O)[C@H](CCCCN)NC(=O)[C@@H](Cc2c[nH]c3ccccc23)NC(=O)[C@H](Cc2ccccc2)NC(=O)[C@@H](NC(=O)[C@H](CCCNC(=N)N)NC(=O)[C@H](N)Cc2ccccc2)CSSCCN(CC(N)=O)C(=O)[C@H](Cc2ccccc2)NC1=O (HELM PEPTIDE1{[dF].R.C.F.[dW].K.T.F.[O=C(CN(CCS[*:3])[*:1])[*:2]].[am]}$PEPTIDE1,PEPTIDE1,3:R3-9:R3$$$V2.0) | > 50000 nM | > 50000 nM | > 50000 nM | > 50000 nM | – | –
COc1cc([C@@H]2c3[nH]c4ccccc4c3C[C@H]3COC(=O)N32)cc(OC)c1O | 1570 nM | 1230 nM | 610 nM | – | – | –
CC[C@@]1(O)C(=O)OCc2c1cc1n(c2=O)Cc2cc3ccccc3nc2-1 [CAMPTOTHECIN] | – | 210 nM | 90 nM | 180 nM | – | –
COc1ccc(/C=C\c2cc(OC)c(OC)c(OC)c2)cc1OC(=O)NCCCC(=O)N[C@H](Cc1ccccc1)C(=O)N[C@H]1CSSCCN(CC(N)=O)C(=O)[C@H](Cc2ccccc2)NC(=O)[C@H]([C@@H](C)O)NC(=O)[C@H](CCCCN)NC(=O)[C@H](Cc2c[nH]c3ccccc23)NC(=O)[C@@H](Cc2c[nH]c3ccccc23)NC(=O)[C@H](Cc2ccccc2)NC1=O | 2560 nM | 2090 nM | 1190 nM | 2670 nM | 1080 min | –
C[C@@H](O)[C@@H]1NC(=O)[C@H](CCCCN)NC(=O)[C@H](Cc2c[nH]c3ccccc23)NC(=O)[C@@H](Cc2c[nH]c3ccccc23)NC(=O)[C@H](Cc2ccccc2)NC(=O)[C@@H](NC(=O)[C@@H](Cc2ccccc2)NC(=O)CCCNC(=S)Nc2ccc(-c3c4ccc(=O)cc-4oc4cc(O)ccc34)c(C(=O)O)c2)CSSCCN(CC(N)=O)C(=O)[C@H](Cc2ccccc2)NC1=O | – | – | – | – | – | Flu intensity [6]: 0.9; Flu intensity [7]: 6.7; Flu intensity [8]: 0.9; Flu intensity [9]: 21.1; inhibition [10]: Active; inhibition [11]: Active; inhibition [12]: inactive; inhibition [13]: Active; Flu intensity [14]: 42.1; Flu intensity [15]: 48.8; inhibition [16]: Active; Flu intensity [17]: 32.4
C[C@@H](O)[C@@H]1NC(=O)[C@H](CCCCN)NC(=O)[C@@H](Cc2c[nH]c3ccccc23)NC(=O)[C@H](Cc2ccccc2)NC(=O)[C@@H](NC(=O)[C@H](N)Cc2ccccc2)CSSC[C@@H](C(=O)N[C@H](CO)[C@@H](C)O)NC1=O | – | – | – | – | – | inhibition [13]: Active; inhibition [16]: Active
C[C@@H](O)[C@@H]1NC(=O)[C@H](CCCCN)NC(=O)[C@@H](Cc2c[nH]c3ccccc23)NC(=O)[C@H](Cc2ccccc2)NC(=O)[C@@H](NC(=O)[C@H](CCCNC(=N)N)NC(=O)[C@@H](Cc2ccccc2)NC(=O)CCCNC(=S)Nc2ccc(-c3c4ccc(=O)cc-4oc4cc(O)ccc34)c(C(=O)O)c2)CSSCCN(CC(N)=O)C(=O)[C@H](Cc2ccccc2)NC1=O | – | – | – | – | – | inhibition [10]: Active; inhibition [11]: Active; inhibition [12]: inactive; inhibition [13]: Active; Drug uptake [18]: Active; Drug uptake [19]: Not Active; inhibition [16]: Active; Drug uptake [20]: Active
